From the EternaBench riboswitch data

System: MS2 coat protein
Assay: apparent Kd, MS2 coat protein; higher = weaker binding; RNA-MaP array; tryptophan 2.4 mM where present
How it was run: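 Stalled E. coli RNA polymerase transcribed each design on Illumina sequencing-chip clusters. The clusters were titrated with SNAP-549-labelled MS2 coat protein, starting at 0.7 or 1.5 nM and doubling up to 3 µM, first without ligand and then with constant ligand, in 100 mM Tris-HCl pH 7.5, 80 mM KCl, 4 mM MgCl2, BSA, DTT, yeast tRNA and Tween-20. Green signal was normalised to red-channel RNA signal and to the control-cluster median Fmax. The apparent Kd is the median of filtered binding-curve fits made for each cluster.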

[1] = designed as: OFF switch for tryptophan, no ligand
[2] = ligand present: tryptophan, designed as: OFF switch for tryptophan
[3] = designed as: ON switch for tryptophan, no ligand
[4] = ligand present: tryptophan, designed as: ON switch for tryptophan

Row | Sequence | apparent Kd [1] | apparent Kd [2] | apparent Kd [3] | apparent Kd [4]
1 | UAACAUGAGGAUCACCCAUGUAUACUAAGUCGAGGACCGGUACGGCCGCCACUCGAACUUCAAGAAUAGGCGGUAAAUGUAAGUA | 0.0115 µM | 0.0133 µM | – | –
2 | UAAUAAGUACCGGUUCUCAGAUCCUCAUGUCGAGGACCGGUACGGCCGCCACUCGAAACAUGAGGAUCACCCAUGUAAUAAUAAU | 0.0362 µM | 0.0317 µM | – | –
3 | UAUUAUCAGUCGGCCGCCACUGACACAUGAGGAUCACCCAUGUAAUUUGGGUUAUAUAUAAAUUACAGGACCGGGACAAAUGCUA | 0.341 µM | 0.28 µM | – | –
4 | UCGGACAUGAGGAUCACCCAUGUAAAUCCUCGAGGACCGGUACGGCCGCCACUCGAACGAGUGGCACGCGAGUGCGCACUCGCGU | – | – | 0.0309 µM | 0.0277 µM
5 | UGAUACCAGUCGGCCGCCACUACAUGAGGAUCACCCAUGUAUGGGUCAAUGCUAGAUACUAGCAGUAGGACCGGGACUGGUAUCU | 0.0114 µM | 0.0361 µM | – | –
6 | UGGGUACCGACGGCCGCCACUGACUAUAGACAUGAGGAUCACCCAUGUAGAGAUCCUAGACUACCCAGGACCGGGUCUGGUGCUA | 0.124 µM | 0.22 µM | – | –
7 | UGUAUUGGAAACAGUACUAGUGAUCCGGUCCGAGGACCGGUACGGCCGCCACUCGAUAUAAAUAAACAUGAGGAUCACCCAUGUA | 0.0149 µM | 0.0298 µM | – | –
8 | UGUCGGCGUAAGUUGGCAUGUCUUGCUGGUCGAGGACCGGUACGGCCGCCACUCGAUCCUUCGCACAUGAGGAUCACCCAUGUUG | – | – | 0.0183 µM | 0.0171 µM
9 | UUACAUGAGGAUCACCCAUGUUUACUAUGUCGAGGACCGGUACGGCCGCCACUCGUAUUUGAUGAUUUAGGUGCCACAAGUUAUU | 0.0212 µM | 0.0205 µM | – | –
10 | UUAUGCAGGUCGGCCGCCACUACACACAUGAGGAUCACCCAUGUAGUUACUGGGUGAAGUGGCAGUAGGACCGGGACCUGCAUAU | – | – | 0.371 µM | 0.227 µM
11 | UUCUUUAAGUCGGCCGCCACUGAAACAUGAGGAUCACCCAUGUAAAUUUGGGAGUAGGUAUAUUACAGGACCGGGACUAUAGUAA | 0.03 µM | 0.0548 µM | – | –
12 | UUGCCCAGUACGGCCGCCACUGUGUGCAGGGAACCCAGGUCCACAUGAGGAUCACCCAUGUACAGCAGGACCGGGUACUUGCAAU | 0.00903 µM | 0.0117 µM | – | –
